{
  "source": "ChEMBL document CHEMBL5674890",
  "about": "“Selective inhibition of CBP/p300 HAT by A-485 results in suppression of lipogenesis and hepatic gluconeogenesis” (Cell Death Dis, 2020)",
  "key": {"Mus musculus [1]": {"tested_on": "Mus musculus", "test": "Anti-obesity activity in 16 hrs fasted C57BL/6 mouse supplemented with normal chow diet assessed as decrease in fasting blood glucose at 20 mg/kg/day, ip administered for 1 week", "format": "functional, organism-based", "details": "time 1.0 weeks", "summary_of_the_method": "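8-week-old male C57BL/6 mice on normal chow, ip 20 mg·kg−1·day−1 for 7 days. Blood glucose measured randomly fed or after 6 h or 16 h fasting, as the line states. Mean ± SEM, n = 5–9.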"}, "Mus musculus [2]": {"tested_on": "Mus musculus", "test": "Anti-obesity activity in 16 hrs fasted C57BL/6 mouse supplemented with normal chow diet assessed as decrease in blood glucose level at 20 mg/kg/day, ip administered for 1 week measured after 15 mins by intraperitoneal glucose tolerance test", "format": "functional, organism-based", "details": "time 1.0 weeks", "summary_of_the_method": "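Male C57BL/6 mice on normal chow, 8 weeks old, given 20 mg·kg−1·day−1 ip daily for 7 days. After 16 h fasting, glucose 2 g/kg body weight ip; blood glucose read during the test. Mean ± SEM, n = 5–9; t test or ANOVA, P < 0.05.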"}, "Mus musculus [3]": {"tested_on": "Mus musculus", "test": "Anti-obesity activity in C57BL/6 mouse supplemented with high fat diet assessed as decrease in hepatic G6Pc mRNA expression level at 20 mg/kg/day, ip administered for 1 week measured by RT-qPCR assay", "format": "functional, organism-based", "details": "time 1.0 weeks", "summary_of_the_method": "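Hepatic G6Pc mRNA in male C57BL/6 mice fed HFD for 14 weeks, then ip 20 mg·kg−1·day−1 for 7 days. Liver RNA extracted with Trizol; SYBR Green RT-qPCR.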"}, "Mus musculus [4]": {"tested_on": "Mus musculus", "test": "Inhibition of lipogenesis in C57BL/6 mouse supplemented with high-fat diet assessed as decrease in weight of epididymal white adipose tissue (eWAT) at 20 mg/kg/day, ip administered for 1 week", "format": "functional, organism-based", "details": "time 1.0 weeks", "summary_of_the_method": "(§1)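 Male C57BL/6 mice were fed high-fat diet for 14 weeks from 5 weeks of age, then injected ip with 20 mg·kg−1·day−1 for 7 days or given vehicle. Epididymal and inguinal WAT were weighed, examined by H&E, and analysed. Transcripts were measured by Trizol/SYBR Green RT-qPCR; proteins by western blot. n = 5–9; mean ± SEM.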"}, "Mus musculus [5]": {"tested_on": "Mus musculus", "test": "Inhibition of lipogenesis in C57BL/6 mouse supplemented with high-fat diet assessed as decrease in weight of inguinal white adipose tissue (iWAT) at 20 mg/kg/day, ip administered for 1 week", "format": "functional, organism-based", "details": "time 1.0 weeks", "summary_of_the_method": "as §1"}, "Mus musculus [6]": {"tested_on": "Mus musculus", "test": "Inhibition of lipogenesis in C57BL/6 mouse supplemented with high-fat diet assessed as decrease in gross size of WAT at 20 mg/kg/day, ip administered for 1 week", "format": "functional, organism-based", "details": "time 1.0 weeks", "summary_of_the_method": "as §1"}, "Mus musculus [7]": {"tested_on": "Mus musculus", "test": "Inhibition of lipogenesis in C57BL/6 mouse supplemented with normal chow diet assessed as decrease in FASN mRNA expression at 20 mg/kg/day, ip administered for 1 week measured by RT-qPCR assay", "format": "functional, organism-based", "details": "time 1.0 weeks", "summary_of_the_method": "(§2)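 Eight-week-old male C57BL/6 mice on normal chow were given 20 mg·kg−1·day−1 ip daily for 7 days or vehicle. Epididymal WAT was collected. Lipogenic, adipogenic and fatty-acid-oxidation transcripts were quantified by Trizol extraction and SYBR Green RT-qPCR. FAS, ACC, PPARγ and C/EBPα protein were assessed by western blot. n = 5–9; mean ± SEM.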"}, "Mus musculus [8]": {"tested_on": "Mus musculus", "test": "Inhibition of lipogenesis in C57BL/6 mouse supplemented with normal chow diet assessed as decrease in DGAT2 mRNA expression at 20 mg/kg/day, ip administered for 1 week measured by RT-qPCR assay", "format": "functional, organism-based", "details": "time 1.0 weeks", "summary_of_the_method": "as §2"}, "Mus musculus [9]": {"tested_on": "Mus musculus", "test": "Inhibition of lipogenesis in C57BL/6 mouse supplemented with normal chow diet assessed as effect on ACO mRNA expression at 20 mg/kg/day, ip administered for 1 week measured by RT-qPCR assay", "format": "functional, organism-based", "details": "time 1.0 weeks", "summary_of_the_method": "as §2"}, "Adipocyte [10]": {"tested_on": "Adipocyte", "test": "Inhibition of lipogenesis in mouse adipocytes isolated stromal vascular cells assessed as decrease in ACC mRNA expression measured after 24 hrs by RT-qPCR assay", "format": "functional, cell-based", "summary_of_the_method": "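Stromal vascular cells came from collagenase-digested inguinal WAT of C57BL/6 mice and were grown in DMEM/F12 with 10% FBS. At confluence, differentiation used insulin 5 μg/ml, dexamethasone 1 μM and IBMX 0.5 mM for 48 h, then insulin alone for 6 days. Fully differentiated day-8 adipocytes were exposed to A-485 for 24 h. Transcripts were quantified by RT-qPCR.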"}, "Adipocyte [11]": {"tested_on": "Adipocyte", "test": "Inhibition of lipogenesis in mouse adipocytes isolated stromal vascular cells assessed as decrease in FAS protein expression measured after 24 hrs by western blot analysis", "format": "functional, cell-based"}, "Mus musculus [12]": {"tested_on": "Mus musculus", "test": "Inhibition of hepatic lipogenesis in C57BL/6 mouse supplemented with high fat diet assessed as decrease in total cholesterol level at 20 mg/kg/day, ip administered for 1 week", "format": "functional, organism-based", "details": "time 1.0 weeks", "summary_of_the_method": "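Male C57BL/6 mice received ip A-485 at 20 mg·kg−1·day−1 for 7 days, versus vehicle. NCD mice were 8 weeks old. HFD mice had been on high-fat diet for 14 weeks from 5 weeks of age. Liver triglyceride and total cholesterol content was determined. n = 5–9; mean ± SEM.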"}, "Hepatocyte [13]": {"tested_on": "Hepatocyte", "test": "Inhibition of glucogenesis in mouse primary hepatocytes stimulated with 100 uM 8-Br-cAMP assessed as decrease in glucose production at 3 uM measured after 24 hrs", "format": "functional, cell-based", "summary_of_the_method": "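Two-step-perfusion primary mouse hepatocytes pretreated 16 h with 100 nM dexamethasone. Then incubated 24 h in glucose-free DMEM with 1 mM pyruvate, 10 mM lactate, 0.25% BSA, 100 μM 8-Br-cAMP and 3 μM test agent. Medium glucose measured colorimetrically. Mean ± SEM, three independent experiments.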"}, "Hepatocyte [14]": {"tested_on": "Hepatocyte", "test": "Inhibition of glucogenesis in mouse primary hepatocytes stimulated with 100 uM 8-Br-cAMP assessed as effect on pAMPK protein expression at 3 uM measured after 1 hr by western blot analysis", "format": "functional, cell-based", "summary_of_the_method": "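Primary hepatocytes from C57BL/6 mice, isolated by two-step perfusion, were co-treated with 3 μM A-485 and 100 μM 8-Br-cAMP for 1 h. Phospho-CREB, phospho-AMPK and phospho-TORC2 were detected by western blot of cell lysates. Three independent experiments; mean ± SEM.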"}, "HepG2": {"tested_on": "HepG2", "test": "Inhibition of glucogenesis in human HepG2 cells stimulated with 8-Br-cAMP at 3 uM assessed as effect on change in TORC2/CREB interaction measured by coimmunoprecipitation analysis", "format": "functional, cell-based", "summary_of_the_method": "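HepG2 cells treated with 3 μM compound. CREB association with CBP and TORC2 assessed by coimmunoprecipitation (antibody 2 h, protein A/G beads overnight at 4 °C) and western blot.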"}, "Mus musculus [15]": {"species_on_record": "Mus musculus", "test": "Inhibition of glucogenesis in mouse assessed as decrease in hepatic FOXO1 protein expression measured by western blot analysis", "format": "functional, organism-based", "summary_of_the_method": "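Livers from vehicle- or treated mice (ip 20 mg·kg−1·day−1 for 7 days) homogenized in lysis buffer; FOXO1 and C/EBPα analysed by western blot.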"}, "Mus musculus [16]": {"species_on_record": "Mus musculus", "test": "Inhibition of glucogenesis in mouse assessed as decrease in occupancy of G6Pc promoter with FOXO1 in liver measured by ChIP-qPCR analysis", "format": "functional, organism-based", "summary_of_the_method": "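Livers from mice dosed ip at 20 mg·kg−1·day−1 for 7 days. Tissue crosslinked in 1% formaldehyde, lysed, sonicated to 200–1000 bp chromatin, immunoprecipitated with anti-FOXO1 or IgG. G6Pc promoter quantified by qPCR.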"}, "[17]": {"molecular_target": "CREB-binding protein/Histone acetyltransferase p300 (Homo sapiens) (UniProt Q09472+Q92793)", "sequence (Q09472 whole entry, looked up)": "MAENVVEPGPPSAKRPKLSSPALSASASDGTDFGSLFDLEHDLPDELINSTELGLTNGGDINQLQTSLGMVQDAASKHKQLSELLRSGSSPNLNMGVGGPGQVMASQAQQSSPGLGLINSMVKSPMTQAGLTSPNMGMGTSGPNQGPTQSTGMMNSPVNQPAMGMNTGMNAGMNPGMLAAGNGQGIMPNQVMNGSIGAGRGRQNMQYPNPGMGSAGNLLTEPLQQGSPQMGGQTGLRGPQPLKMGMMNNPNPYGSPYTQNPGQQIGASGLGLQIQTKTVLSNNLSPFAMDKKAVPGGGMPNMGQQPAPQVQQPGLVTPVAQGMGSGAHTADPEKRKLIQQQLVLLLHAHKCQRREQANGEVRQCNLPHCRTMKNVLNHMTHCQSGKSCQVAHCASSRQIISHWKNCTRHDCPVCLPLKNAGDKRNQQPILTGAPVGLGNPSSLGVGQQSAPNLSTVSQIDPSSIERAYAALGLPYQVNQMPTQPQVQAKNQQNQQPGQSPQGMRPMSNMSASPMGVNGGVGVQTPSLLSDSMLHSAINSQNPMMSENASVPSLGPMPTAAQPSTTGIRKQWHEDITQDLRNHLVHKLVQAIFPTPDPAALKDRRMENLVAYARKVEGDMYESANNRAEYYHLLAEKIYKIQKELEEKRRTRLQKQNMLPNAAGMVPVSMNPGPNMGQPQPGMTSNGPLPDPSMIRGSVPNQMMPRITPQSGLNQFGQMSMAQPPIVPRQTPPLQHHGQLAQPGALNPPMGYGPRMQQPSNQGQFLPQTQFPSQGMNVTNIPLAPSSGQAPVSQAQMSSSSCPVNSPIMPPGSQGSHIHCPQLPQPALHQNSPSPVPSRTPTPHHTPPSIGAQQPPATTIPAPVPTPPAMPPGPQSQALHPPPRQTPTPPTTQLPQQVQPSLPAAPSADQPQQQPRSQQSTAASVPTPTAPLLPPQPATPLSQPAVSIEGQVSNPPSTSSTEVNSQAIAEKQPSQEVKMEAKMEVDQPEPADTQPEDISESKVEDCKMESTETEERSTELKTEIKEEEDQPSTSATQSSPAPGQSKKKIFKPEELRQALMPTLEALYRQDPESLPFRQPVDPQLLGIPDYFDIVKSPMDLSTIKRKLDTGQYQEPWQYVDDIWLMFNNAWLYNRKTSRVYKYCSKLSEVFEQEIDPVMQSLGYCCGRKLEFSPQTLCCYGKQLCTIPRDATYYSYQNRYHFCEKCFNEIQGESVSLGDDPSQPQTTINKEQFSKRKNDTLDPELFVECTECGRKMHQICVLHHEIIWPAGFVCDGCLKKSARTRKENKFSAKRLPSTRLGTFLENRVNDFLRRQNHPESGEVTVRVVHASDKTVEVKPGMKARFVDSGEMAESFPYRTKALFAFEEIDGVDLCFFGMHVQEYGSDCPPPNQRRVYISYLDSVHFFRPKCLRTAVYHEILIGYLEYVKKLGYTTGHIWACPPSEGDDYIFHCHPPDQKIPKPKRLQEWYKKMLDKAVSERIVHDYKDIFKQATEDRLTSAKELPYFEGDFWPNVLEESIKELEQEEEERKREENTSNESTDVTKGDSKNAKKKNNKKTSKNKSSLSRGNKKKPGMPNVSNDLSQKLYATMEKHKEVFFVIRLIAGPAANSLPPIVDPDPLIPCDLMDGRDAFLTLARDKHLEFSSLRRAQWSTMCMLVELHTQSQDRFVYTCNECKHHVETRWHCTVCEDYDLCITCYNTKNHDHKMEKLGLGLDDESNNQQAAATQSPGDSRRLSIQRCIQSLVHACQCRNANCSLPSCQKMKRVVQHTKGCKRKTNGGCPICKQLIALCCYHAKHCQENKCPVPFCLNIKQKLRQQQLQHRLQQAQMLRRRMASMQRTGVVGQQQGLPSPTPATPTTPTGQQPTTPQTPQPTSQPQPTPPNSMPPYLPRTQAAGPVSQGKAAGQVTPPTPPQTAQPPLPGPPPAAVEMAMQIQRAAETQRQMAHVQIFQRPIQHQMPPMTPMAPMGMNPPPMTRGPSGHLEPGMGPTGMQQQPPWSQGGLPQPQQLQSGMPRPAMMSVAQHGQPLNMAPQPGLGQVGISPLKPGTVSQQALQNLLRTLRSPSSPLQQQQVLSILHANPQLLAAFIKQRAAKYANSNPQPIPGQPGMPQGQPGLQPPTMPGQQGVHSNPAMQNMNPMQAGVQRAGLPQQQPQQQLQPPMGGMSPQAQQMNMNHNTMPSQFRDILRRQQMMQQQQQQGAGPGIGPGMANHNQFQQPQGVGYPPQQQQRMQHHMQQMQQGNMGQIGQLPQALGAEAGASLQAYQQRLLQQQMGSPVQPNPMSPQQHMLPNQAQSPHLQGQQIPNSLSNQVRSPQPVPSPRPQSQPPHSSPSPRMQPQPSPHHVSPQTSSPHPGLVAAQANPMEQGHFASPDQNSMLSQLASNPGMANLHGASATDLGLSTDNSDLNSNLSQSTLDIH", "sequence (Q92793 whole entry, looked up)": "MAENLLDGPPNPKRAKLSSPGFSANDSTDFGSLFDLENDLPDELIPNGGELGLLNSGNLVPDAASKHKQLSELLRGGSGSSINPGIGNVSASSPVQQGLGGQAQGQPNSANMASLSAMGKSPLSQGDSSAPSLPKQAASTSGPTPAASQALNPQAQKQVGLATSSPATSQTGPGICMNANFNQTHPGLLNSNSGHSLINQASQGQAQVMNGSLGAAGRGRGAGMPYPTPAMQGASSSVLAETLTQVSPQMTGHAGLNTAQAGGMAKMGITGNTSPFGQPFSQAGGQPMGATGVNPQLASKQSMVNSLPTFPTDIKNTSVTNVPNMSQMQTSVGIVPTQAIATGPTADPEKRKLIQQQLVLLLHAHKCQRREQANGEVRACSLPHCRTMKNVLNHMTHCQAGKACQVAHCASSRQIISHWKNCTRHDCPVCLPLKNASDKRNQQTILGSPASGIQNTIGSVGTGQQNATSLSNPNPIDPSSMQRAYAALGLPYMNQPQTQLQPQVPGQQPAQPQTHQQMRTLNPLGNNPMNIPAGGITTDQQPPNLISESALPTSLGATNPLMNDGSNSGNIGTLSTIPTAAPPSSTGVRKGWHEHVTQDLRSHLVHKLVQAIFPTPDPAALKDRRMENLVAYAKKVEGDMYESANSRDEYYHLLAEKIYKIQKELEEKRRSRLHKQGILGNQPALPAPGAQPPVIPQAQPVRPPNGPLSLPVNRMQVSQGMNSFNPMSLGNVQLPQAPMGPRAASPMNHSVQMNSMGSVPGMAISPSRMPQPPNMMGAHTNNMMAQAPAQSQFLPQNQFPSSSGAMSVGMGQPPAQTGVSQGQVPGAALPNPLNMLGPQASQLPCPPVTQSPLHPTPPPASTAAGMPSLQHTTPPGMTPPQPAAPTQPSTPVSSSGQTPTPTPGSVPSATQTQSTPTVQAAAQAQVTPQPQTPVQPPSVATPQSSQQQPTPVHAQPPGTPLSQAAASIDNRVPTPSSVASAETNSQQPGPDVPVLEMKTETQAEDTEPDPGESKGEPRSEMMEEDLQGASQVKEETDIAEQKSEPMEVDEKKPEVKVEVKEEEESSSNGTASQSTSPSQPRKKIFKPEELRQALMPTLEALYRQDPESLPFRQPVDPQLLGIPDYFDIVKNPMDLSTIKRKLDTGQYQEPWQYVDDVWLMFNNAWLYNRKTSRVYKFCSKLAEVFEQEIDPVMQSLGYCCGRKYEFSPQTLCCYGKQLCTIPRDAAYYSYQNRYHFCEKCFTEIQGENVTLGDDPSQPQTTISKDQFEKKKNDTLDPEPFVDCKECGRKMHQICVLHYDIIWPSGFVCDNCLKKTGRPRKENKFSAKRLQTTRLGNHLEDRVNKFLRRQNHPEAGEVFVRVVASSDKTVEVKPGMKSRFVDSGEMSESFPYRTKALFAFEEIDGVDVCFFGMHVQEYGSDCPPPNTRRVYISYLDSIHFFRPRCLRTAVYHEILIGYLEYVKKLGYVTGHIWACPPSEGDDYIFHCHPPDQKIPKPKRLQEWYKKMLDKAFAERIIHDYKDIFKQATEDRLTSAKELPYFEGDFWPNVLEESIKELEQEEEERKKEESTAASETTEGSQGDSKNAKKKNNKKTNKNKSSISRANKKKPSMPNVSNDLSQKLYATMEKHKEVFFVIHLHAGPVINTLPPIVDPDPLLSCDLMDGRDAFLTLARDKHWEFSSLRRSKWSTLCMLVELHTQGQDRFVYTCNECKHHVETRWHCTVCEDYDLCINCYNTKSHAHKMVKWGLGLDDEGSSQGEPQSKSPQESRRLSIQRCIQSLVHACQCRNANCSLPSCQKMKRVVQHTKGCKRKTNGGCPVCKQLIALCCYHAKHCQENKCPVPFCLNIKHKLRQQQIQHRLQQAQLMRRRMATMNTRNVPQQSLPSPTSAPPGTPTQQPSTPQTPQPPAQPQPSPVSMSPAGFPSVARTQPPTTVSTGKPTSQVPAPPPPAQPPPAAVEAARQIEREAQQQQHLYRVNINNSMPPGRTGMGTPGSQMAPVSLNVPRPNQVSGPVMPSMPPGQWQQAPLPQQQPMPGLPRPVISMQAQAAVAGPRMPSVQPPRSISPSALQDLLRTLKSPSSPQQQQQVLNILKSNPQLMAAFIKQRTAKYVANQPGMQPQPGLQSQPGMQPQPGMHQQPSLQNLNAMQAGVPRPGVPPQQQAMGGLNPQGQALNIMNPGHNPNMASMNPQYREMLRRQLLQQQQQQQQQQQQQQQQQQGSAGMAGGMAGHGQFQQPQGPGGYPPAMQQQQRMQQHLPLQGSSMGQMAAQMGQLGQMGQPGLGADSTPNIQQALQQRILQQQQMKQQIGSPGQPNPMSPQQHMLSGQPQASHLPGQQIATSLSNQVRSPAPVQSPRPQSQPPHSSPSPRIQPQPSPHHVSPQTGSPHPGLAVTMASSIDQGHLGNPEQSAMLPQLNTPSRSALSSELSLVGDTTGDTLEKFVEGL", "test": "Inhibition of CBP/p300 in mouse primary hepatocytes stimulated with 100 uM 8-Br-cAMP assessed as decrease in FOXO1 abundance in cytoplasm at 3 uM", "format": "cell-based", "details": "Primary hepatocyte", "summary_of_the_method": "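Primary mouse hepatocytes treated with 3 μM compound and 100 μM 8-Br-cAMP. Nuclear and cytoplasmic fractions separated with a commercial kit; FOXO1 detected by western blot.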"}},
  "note": "Active and inactive are the calls of the source. The calls are words filed in the database; no cut-off is given here.",
  "data": [
    {"smiles": "CNC(=O)Nc1ccc2c(c1)CCS21OC(=O)N(CC(=O)N(Cc2ccc(F)cc2)[C@@H](C)C(F)(F)F)C1=O", "note": "(stereo partly drawn)", "values": [
      {"measurement": "Activity", "setting": "Mus musculus [1]", "value": "Active"},
      {"measurement": "Activity", "setting": "Mus musculus [2]", "value": "Active"},
      {"measurement": "Activity", "setting": "Mus musculus [3]", "value": "Active"},
      {"measurement": "inhibition", "setting": "Mus musculus [4]", "value": "Active"},
      {"measurement": "inhibition", "setting": "Mus musculus [5]", "value": "Active"},
      {"measurement": "inhibition", "setting": "Mus musculus [6]", "value": "Active"},
      {"measurement": "inhibition", "setting": "Mus musculus [7]", "value": "Active"},
      {"measurement": "inhibition", "setting": "Mus musculus [8]", "value": "Active"},
      {"measurement": "inhibition", "setting": "Mus musculus [9]", "value": "inactive"},
      {"measurement": "inhibition", "setting": "Adipocyte [10]", "value": "Active"},
      {"measurement": "inhibition", "setting": "Adipocyte [11]", "value": "Active"},
      {"measurement": "inhibition", "setting": "Mus musculus [12]", "value": "Active"},
      {"measurement": "inhibition", "setting": "Hepatocyte [13]", "value": "Active"},
      {"measurement": "inhibition", "setting": "Hepatocyte [14]", "value": "inactive"},
      {"measurement": "inhibition", "setting": "HepG2", "value": "inactive"},
      {"measurement": "inhibition", "setting": "Mus musculus [15]", "value": "Active"},
      {"measurement": "inhibition", "setting": "Mus musculus [16]", "value": "Active"},
      {"measurement": "inhibition", "setting": "[17]", "value": "Active"}
    ]}
  ]
}
